High-throughput results as filed in PubChem.
The list is not random: actives were taken first. Their share in the collection is about 1.9%.
RAD54 inh – blocks human RAD54 Holliday junction branch migration; Q92698; FAM/BHQ fluorescence; inhibition, % at 10.4 µM; 0.14% of 360,000 active; AID 602329;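 active = mean normalized replicate activity at least 40 and at least half of replicates scoring 40 or more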;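 also: 0% = median of neutral control wells and 100% = median of positive control wells; inhibitors cause a drop in the FAM fluorescence signal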
RAD52 anneal inh – inhibitors of human RAD52 DNA annealing. inhibition, % at 18.7 µM. P43351. recombinant RAD52 DNA annealing, FRET fluorescence. 0.46% of 360,000 active;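 active = every replicate showing at least 50% inhibition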
Target sequence (P43351 whole entry, looked up): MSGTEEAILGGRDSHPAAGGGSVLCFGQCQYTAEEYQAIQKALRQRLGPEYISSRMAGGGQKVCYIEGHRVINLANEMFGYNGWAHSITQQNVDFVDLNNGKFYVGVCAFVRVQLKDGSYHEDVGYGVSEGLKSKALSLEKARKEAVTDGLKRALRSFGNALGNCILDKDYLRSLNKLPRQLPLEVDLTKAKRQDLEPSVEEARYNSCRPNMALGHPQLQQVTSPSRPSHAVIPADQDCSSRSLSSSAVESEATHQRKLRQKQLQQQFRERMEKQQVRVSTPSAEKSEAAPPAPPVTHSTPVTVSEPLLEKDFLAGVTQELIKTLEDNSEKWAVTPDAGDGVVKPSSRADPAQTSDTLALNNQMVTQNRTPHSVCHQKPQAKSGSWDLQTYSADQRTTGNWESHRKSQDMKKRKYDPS
PglD inh – blocks C. jejuni PglD acetyltransferase activity; inhibition, % at 12.5 µM; AID 602405; purified PglD enzyme, DTNB colorimetric CoA detection; 0.098% of 360,000 active; in the data active = inhibition above about 16%, passing the limit was not always enough
rRNA inh HTS – selective bacterial rRNA inhibition in E. coli; E. coli WT GFP vs humanized-ribosome RFP mutants, fluorescence, 24 h; hits give low values; DMSO median 0, no signal -100; GFP signal change (wild-type ribosome), % (no concentration beside the values); 1.6% of 350,000 active;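 active = significant combined selectivity score with lowered wild-type GFP, culture density cut under 30%, mutant RFP and density less affected; inactive = any of these conditions unmet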
Cneo AK release – causes C. neoformans cell lysis; adenylate kinase release luminescence, 4 h; normalised: neutral wells 0, clomiphene wells 100; lysis activity, % at 15 µM; 0.2% of 360,000 active; AID 651654;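 active = mean lysis activity across replicates of at least 80%, whatever share of replicates individually reach that level; inactive = mean lysis activity below 80%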
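Assay system: Cryptococcus neoformans yeast cells / Dosing: single-point compound dose / Timing: 4 h at 37 °C static, read 1 h later / Measured by: luminescence of released adenylate kinase using an AK detection reagent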
Active calls of the source: *; · = not tested or not shown; ! = repeats disagree.

SMILES	RAD54 inh	RAD52 anneal inh	PglD inh	rRNA inh HTS	Cneo AK release
O=C(CN1C(=O)/C(=C/c2ccc(F)cc2)SC1=S)N1CCN(CCc2ccccn2)CC1	-20	-47	0	-30*	-4
Cc1ccc(C(=O)NC(C(=O)Nc2ccccc2)c2ccccc2)cc1 (stereo not given)	5	-2	-7	-15	2
C[C@H]1CN([C@@H](C)CO)C(=O)Cc2cc(NC(=O)CCCCCC(=O)Nc3ccccc3N)ccc2O[C@H]1CN(C)Cc1ccc2c(c1)OCO2	14	-11	-32	-3	94*
CCC(=O)N(C)C[C@@H]1Oc2cc(C#Cc3ccccc3)ccc2S(=O)(=O)N([C@H](C)CO)C[C@@H]1C	5	-11	1	0	1
C[C@H]1CCCCO[C@H](CN(C)C(=O)c2ccncc2)[C@@H](C)CN([C@@H](C)CO)C(=O)c2cc(NC(=O)Cc3ccccc3)ccc2O1	-7	3	-3	-1	113*
Cc1ccc(C(=O)N/C(=C\c2ccc(Br)cc2)c2nc(=S)[nH][nH]2)cc1	0	-20	3	-25*	0
C[C@H]1CN(C)C(=O)Cc2ccccc2O[C@@H]1CN(C)C	·	·	·	-1	·
C[C@@H]1CN([C@H](C)CO)S(=O)(=O)c2ccc(-c3ccc(C(=O)N(C)C)cc3)cc2O[C@@H]1CN(C)C(=O)C1CC1	·	·	·	3	·
O=C(NC1CC1)C1=C[C@@H](c2ccccc2)C[C@@H](OCCCCO)O1	3	-25	4	1	2
CC(C)NC(=O)Nc1ccc2c(c1)C(=O)N([C@@H](C)CO)C[C@@H](C)[C@@H](CN(C)S(=O)(=O)c1ccc(Cl)cc1)O2	16	7	7	-3	-2
Cc1ccc(Oc2coc3cc(O)ccc3c2=O)cc1	-4	-75	0	-24*	-3
O=C(NC1CC1)C1=C[C@@H](c2ccc(Br)cc2)C[C@@H](OCCCCO)O1	0	-12	-1	-19*	-2
CCN1/C(=C/c2cccc[n+]2C)Sc2ccc(OC)cc21	46	38	-5	30	3
COc1ccc(NC(=O)N2CCCCN3[C@H](CO)[C@@H](c4ccc(-c5ccccc5F)cc4)[C@H]3C2)cc1	5	52*	5	-53	1
CC(=O)N(C)C[C@@H]1Oc2cc(C#CC(C)C)ccc2S(=O)(=O)N([C@@H](C)CO)C[C@H]1C	-3	15	5	0	0
Nc1nn(-c2ccccc2)c(N)c1N=Nc1ccccc1	-9	·	-17	·	-1
COc1ccccc1-c1cnc2c(c1)C(=O)N([C@H](C)CO)C[C@@H](C)[C@H](CN(C)Cc1cncnc1)O2	2	-10	0	1	82*
CCN(CC(=O)Nc1ccccc1-c1ccccc1)Cc1nc2ccccc2c(=O)[nH]1	-7	-63	5	-25*	3
CC(=O)Nc1ccc2c(c1)C(=O)N(C)[C@@H]1CC[C@@H](CC(=O)N3CCc4ccccc4C3)O[C@H]1CO2	-1	·	-4	-2	1
Cc1ccc(NC(=O)/C(=C/c2cccs2)NC(=O)c2ccco2)c(C)c1	·	-15	·	-30*	·
CCOC(=O)c1sc(/S(C)=N\S(=O)(=O)c2cccc(Cl)c2)c2c1CCC=C2 (stereo not given)	·	-21	·	-19*	·
